# In the library only some 2.2% were active in any assay of this set; here they are far more common.
# HCT116 bCat-KO: beta-catenin-lacking colon tumor cell growth suppression; 140,000 compounds, 1.5% hits; viability, % at 10 µM; HCT116 beta-catenin knockout viability, CellTiter-Glo, 60 h; active compounds read low;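 active = viability at or under a set limit, the compound median less 4 SD, cut at about 6% in these data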;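 also: 0% = Hyamine 1622 control at 20 µM and 100% = untreated cell control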
# SDO1 yeast rescue: compounds rescuing growth of sdo1-depleted yeast, bone marrow failure model; S. cerevisiae sdo1-depleted JHY4D growth rescue, OD600 30 h; active compounds read high; pdr5 snq2 efflux-pump mutant strain; z-score at 10 µM; 140,000 compounds, 0.21% hits;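 active = z-score above 3 at both the 24 hr and the 30 hr optical density reads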;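 also: z-score against mean and SD of all compound wells on the same plate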
# Autophagy HCS: modulators of autophagy; MEF GFP-LC3 puncta imaging; test concentration mostly 10 µM; calls only at 10 µM (by protocol); 190,000 compounds, 0.98% hits;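 active = percentage of spot-positive cells more than 3 SD above its plate mean, without a fluorescence outlier flag or 80% toxicity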;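 also: spot-positive cell cutoff set from DMSO-treated cells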
# PTEN del growth: growth suppressors of cells with PTEN tumor suppressor deletion; HCT116 PTEN-null viability, CellTiter-Glo, 60 h; active compounds read low; viability, % at 10 µM; 140,000 compounds, 1.2% hits; AID 827;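 active = viability at or below a set limit, 4 SD under the median of all tested compounds, cut at about 3.7% in these data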;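 also: PTEN knockout HCT116 line with beta catenin targeted HCT116 as companion control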
# Dynein cargo inh: dynein cargo transport inhibition. 3617.4 mouse cells, GR-EGFP nuclear translocation imaging; test concentration mostly 20 µM; stimulated with dexamethasone, 1 µM; active compounds read low. z-score, hits read low. 220,000 compounds, 0.47% hits;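 active = plate z-score of nuclear minus cytoplasmic receptor signal below a set negative limit, without overly bright fluorescence or cell loss, cut at about -3.5 in these data, passing the limit was not always enough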;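 also: z-score of nuclear minus cytoplasmic ring GR-EGFP intensity difference per well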
#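 Also added – dexamethasone, 1.0 µM final · Buffer or medium – tet-free, stripped-serum medium · Schedule – induction 48 h, compound 1 h, agonist 30 min · Detection – formaldehyde fixation, Hoechst nuclear stain, 10x automated fluorescence imaging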
# SDO1 rescue DR: confirmation of growth rescue in SDO1-depleted yeast, bone marrow failure. shares compounds with SDO1 yeast rescue. S. cerevisiae JHY4D (SDO1-depleted) growth rescue, OD600, 30 h; active compounds read high; efflux-deficient strain, SNQ2 and PDR5 mutated. OD recovery (no concentration beside the values). 440 compounds, 44% hits. AID 949;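 active = yeast growth recovered at 30 hours, either rising with dose fitted slope above 0.001 or with average optical density gain above 0.07, some results past the limit were not filed as active; inactive = growth falling with dose or no effect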;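 also: gain in OD600 from 0 h to 30 h averaged across all seven doses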
# Starred values were filed as active, the others as inactive; i = inactive; ? = inconclusive; / = no result shown; + = active, no number.
SMILES,HCT116 bCat-KO,SDO1 yeast rescue,Autophagy HCS,PTEN del growth,Dynein cargo inh,SDO1 rescue DR
CC(=O)Nc1ccc(SCC(=O)N(CCC#N)c2cc(C)cc(C)c2)cc1,87,3.9*,i,86,0.46,0.084*
O=C(CSc1ncn[nH]1)Nc1nc(-c2ccccc2)ns1,108,1.4,i,92,0.13,0.06
CCN=C1S/C(=C\c2cn(CC)c3ccccc23)C(=O)N1CC,79,7.9*,i,76,0.81,0.092*
CC1CCN(C(=O)c2ccc(NC(=O)C3CCCO3)cc2)CC1 (centres undefined),101,-0.74,i,99,0.36,/
COCCCNC1=C(Cl)C(=O)c2ccccc2C1=O,/,/,/,/,0.47,/
CN1CCN(CC(=O)N2N=C(c3cccs3)CC2c2ccco2)CC1 (centres undefined),94,0.01,i,108,-0.44,/
Cc1ccc(SCCC(=O)Nc2ccccc2C(=O)N2CCOCC2)cc1,82,4.1*,i,92,0.57,0.05
COc1ccc(N2CC(C(=O)NCCCN3CCOCC3)CC2=O)cc1 (centres undefined),100,1.8,i,104,2.1,0.084*
COc1cccc(C(=O)Nc2ccc(NC(=O)C3CC3)cn2)c1,84,2.4,i,87,-0.42,0.084*
CC1=Nc2ccccc2/C1=C\c1nc(-c2ccc(C(F)(F)F)cc2)oc1O,93,-1.4,?,103,-4.4,/
Cn1cccc1-c1cc(C(=O)N/N=C/C=C/c2ccccc2)[nH]n1,/,/,i,/,1.2,/
COc1cccc(NC(=O)C2CCCN(S(=O)(=O)c3cccc4nonc34)C2)c1 (centres undefined),/,/,i,/,-0.004,/
O=[N+]([O-])c1ccc(/C=C/C2=NN(c3ccccc3)C(c3ccco3)C2)cc1 (centres undefined),65,1.1,?,65,-5.5,/
Cc1ccc(-n2[nH]c(C)c(C=Nc3cc(C)ccn3)c2=O)cc1,76,9.4*,i,68,0.083,0.07*
CC1(C)NC(=O)N(CC(O)CN2C(=O)NC(C)(C)C2=O)C1=O,109,9.1*,i,105,-1.4,0.13*
Cc1ccc(C(=O)NCCCN2CCOCC2)o1,92,2.3,i,97,0.014,0.046
Cc1ccc2c(CC(=O)NNC(=O)c3ccccc3)coc2c1,98,6.7*,i,107,0.71,0.084*
CC(=O)c1c(C)[nH]c(C(=O)OCC(=O)Nc2cc(S(=O)(=O)N3CCCC3)ccc2Cl)c1C,72,0.43,i,69,-0.81,/
Cn1cc(CNCc2ccccc2OCC(O)CN2CCc3ccccc3C2)cn1 (centres undefined),/,/,i,/,-0.58,/
NC(=O)CCn1nc(-c2ccc(Cl)cc2)c2ccccc2c1=O,86,4.3*,i,95,-1.1,0.077*
Cn1c(=O)c2c(nc(N3CCCC3)n2CC(O)CO)n(C)c1=O (centres undefined),113,2.2,i,98,-0.56,0.097*
Cc1cc(=S)n(-c2ccccc2)n1C,91,0.86,i,95,-0.33,/
COc1cc(/C=C(\C#N)c2ccccn2)ccc1OCC(=O)Nc1c(Cl)cccc1Cl,81,1.5,i,87,-0.64,/
O=C(CCS(=O)(=O)c1cccc2nonc12)NCc1ccc(Cl)cc1,/,/,i,/,0.51,/
CCSc1nc(-c2ccccc2)c2cc(Cl)ccc2n1,84,-0.9,i,85,-0.31,/
SMILES,HCT116 bCat-KO,SDO1 yeast rescue,Autophagy HCS,PTEN del growth,Dynein cargo inh,SDO1 rescue DR
CC12CCC(C(=O)Nc3nccs3)(OC1=O)C2(C)C (centres undefined),101,3*,i,97,-0.39,0.091*
CC(=O)c1ccc(NC(=O)c2ccc(COc3ccccc3[N+](=O)[O-])o2)cc1,93,1.9,i,94,-0.29,0.097*
S=C(NCc1ccco1)N/N=C/c1ccc(Cl)cc1,98,8.4*,i,79,0.53,0.079*
COc1cc(/C=N/NC(=O)c2ccoc2C)ccc1O,101,2.6,i,95,-0.062,0.074*
CC12CC(NC(=O)N1c1cccc(C(=O)NCc3ccccc3)c1)c1ccccc1O2 (centres undefined),93,1.9,i,88,1.3,/
O=C(Nc1cccc(Cl)c1)N1CCN2C(=O)c3ccccc3C12c1ccccc1 (centres undefined),80,-0.99,i,61,-0.41,/
O=C(NCCCN1CCOCC1)C(Sc1ccccc1)c1ccccc1 (centres undefined),105,0.29,i,100,-0.81,/
Cc1c(C(=O)OCC(=O)Nc2ccc(C(N)=O)cc2)cccc1[N+](=O)[O-],/,/,i,/,-1.4,/
CC(CN1C(C)CCCC1C)OC(=O)c1ccccc1Cl (centres undefined),/,/,i,/,-0.98,/
CC(C)c1ccc(NC(=O)C2CCCN(S(=O)(=O)c3cnc[nH]3)C2)cc1 (centres undefined),98,1.3,i,97,-0.2,0.048
